The text below walks through data of paper PMC8100350 (International Journal for Parasitology: Drugs and Drug …, 2021).

Holding throughout (type): cell-based
The subject of one test is P. falciparum C2B. The settings on record: 48 h, 72 h and 96 h assays (all time points). The method, boiled down: (§1)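 Sorbitol-synchronised ring stages in O+ erythrocytes, run as 48 h (1% parasitaemia, 1% haematocrit, label at start), 72 h (0.25%, 2.5%, label ~48 h) or 96 h (0.1%, 2%, medium change plus label ~72 h). Read-out was [3H]-hypoxanthine incorporation by scintillation. IC50 by log-linear interpolation against 0.5% DMSO; triplicate wells, ≥2 independent assays. RI = resistant-line IC50/3D7 IC50. Controls: chloroquine (Dd2), atovaquone (C2B), cycloguanil (FCR3).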

A further test concerns P. falciparum 3D7. The test can be described thus: [3H]-hypoxanthine incorporation growth inhibition assay, P. falciparum 3D7. The following applies: for IC50: mean ± SD.
The next test deals with P. falciparum Dd2. An outline of the steps: as §1
Test [1] relates to Neonatal foreskin fibroblast (NFF) cells. The test can be described thus: Human cell cytotoxicity assay, NFF. The following applies: read-out: NFF IC50. The method, boiled down:
(§2)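 NFF and HEK293 cells were grown in RPMI 1640 with 10% FCS and 1% streptomycin at 37 °C and 5% CO2. Exposure was 72 h. Growth inhibition was taken against matched DMSO controls. IC50 came from log-linear interpolation, as the mean ± SD of three independent experiments, each in triplicate.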

The test system of test [2] is human embryonic kidney (Hek293) cells. The test is described as follows: Human cell cytotoxicity assay, HEK293. The settings on record: HEK293, read-out: HEK293 IC50. An outline of the steps: as §2
Test [3] concerns P. falciparum 3D7 parasites. The test can be described thus: Isopentenyl pyrophosphate. The following applies: for rescue of growth inhibitory activity by IPP supplementation: 96 h assay, 200 μM IPP; for IC50: Plasmodium falciparum, 3D7, 96 h. The method, boiled down:
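3D7 ring stages, sorbitol-synchronised, in O+ erythrocytes (0.1% parasitaemia, 2% haematocrit). Two identical 96 h assays ran in parallel, one with and one without 200 μM IPP. At ~72 h medium was replaced with fresh medium containing [3H]-hypoxanthine, incubated 24 h more, frozen, harvested and counted. Clindamycin was the positive control. IC50 by log-linear interpolation; triplicate wells, ≥3 independent experiments; unpaired t-test.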

Setting [4] is: Plasmodium falciparum, 3D7, 48 h, read-out: P. falciparum 3D7 IC50, 48 h, 48 h assay (fast action).
Where [5] appears, read: Plasmodium falciparum, 3D7, 72 h, read-out: P. falciparum 3D7 IC50, 72 h, 72 h assay.
Where [6] appears, read: Plasmodium falciparum, 3D7, 96 h, read-out: P. falciparum 3D7 IC50, 96 h, 96 h assay (slow action).

Like-named read-outs stand apart in the source and are kept apart here.

Regarding `O=C1C(O)=C([C@H]2CC[C@H](c3ccc(Cl)cc3)CC2)C(=O)c2ccccc21` [ATQ, atovaquone], the “Resistance Index (RI), C2B versus 3D7, text summary” value in the test with P. falciparum C2B is recorded as greater than 2000.
In general, IC50 refers to the concentration that inhibits the measured activity by half. Consider `CCN(CC)CCCC(C)Nc1ccnc2cc(Cl)ccc12` (stereo not shown) [Chloroquine], for which the “PfSI, Selectivity Index (mammalian cell IC50/P. falciparum IC50)” value in the test on P. falciparum 3D7 (NFF or HEK293 IC50 / P. falciparum 3D7 72 h IC50) is 4555–5896. Moreover, the IC50 was 0.008 ± 0.002 µM with P. falciparum 3D7 (setting [4]); 0.006 ± 0.004 µM in the test with P. falciparum 3D7 (setting [5]); 0.004 ± 0.002 µM in the test with P. falciparum 3D7 (setting [6]); 35.4 ± 3.6 µM in test [1]; 27.3 ± 13.3 µM in test [2]. Further, the “RI (Dd2 IC50/3D7 IC50), 48h” value with P. falciparum Dd2 (48 h assay) stood at 3. Further, the “RI (Dd2 IC50/3D7 IC50), 72h” value in the test on P. falciparum Dd2 (72 h assay) came out at 3. In the test with P. falciparum Dd2 (96 h assay), the “RI (Dd2 IC50/3D7 IC50), 96h” value was 7. Moreover, in test [3], the “rescue of growth inhibitory activity by IPP supplementation” value was “not rescued”.
For the compound `CCC[C@@H]1C[C@@H](C(=O)N[C@@H]([C@H]2O[C@H](SC)[C@H](O)[C@@H](O)[C@H]2O)[C@H](C)Cl)N(C)C1` [Clindamycin, clindamycin], the IC50 in the test with P. falciparum 3D7 (setting [4]) was greater than 50 µM; in the test on P. falciparum 3D7 (setting [5]), 0.009 ± 0.002 µM; in the test with P. falciparum 3D7 (setting [6]), 0.005 ± 0.002 µM; in test [3] (read-out: P. falciparum 3D7 IC50, +IPP), greater than 0.5 µM; in test [3] (read-out: P. falciparum 3D7 IC50, -IPP), 0.004 ± 0.001 µM. Also, the “rescue of growth inhibitory activity by IPP supplementation” value in test [3] is recorded as “rescued”.
With `CCOC(=O)N[C@@H]1CC[C@@H]2[C@@H](C1)C[C@H]1C(=O)O[C@H](C)[C@H]1[C@H]2/C=C/c1ccc(-c2cccc(F)c2)cn1` [Vorapaxar], the “fold less active than himbeline” value in the test on P. falciparum 3D7 (96 h assays, 3D7) is recorded as ~ 6 fold. Also, the IC50 with P. falciparum 3D7 (setting [4]) is 11.2 ± 3 µM; in the test on P. falciparum 3D7 (setting [5]) it was 3.93 ± 1.07 µM; in the test on P. falciparum 3D7 (setting [6]), 3.5 µM; with P. falciparum 3D7 (read-out: P. falciparum 3D7 IC50, 96 h, 96 h assay (slow action)), 3.52 ± 0.25 µM.
